Reference: ChEMBL document CHEMBL1149086, “Antimalarial and antitumor evaluation of novel C-10 non-acetal dimers of 10beta-(2-hydroxyethyl)deoxoartemisinin” (J Med Chem, 2004)

Assays:
Jurkat = experiment: Inhibitory concentration against Jurkat cells; type: functional, cell-based; conditions: Homo sapiens
Summary of the method: (§1)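 HL60 (2.5 × 10⁴/well) or Jurkat (1 × 10⁵/well) in RPMI-1640 with 10% FBS and 1% L-glutamine, 5% CO2, 37 °C. Exposed to 10⁻¹⁰–10⁻⁴ M for 72 h, final DMSO below 0.5% v/v. [3H]-thymidine (0.5 μCi) added for the final 24 h. Incorporation counted by β-scintillation.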

CCRF-CEM [1] = experiment: Concentration of the drug required to achieve 50% cytotoxicity against leukemia CCRF-CEM cell line; type: cell-based; conditions: human
CCRF-CEM [2] = experiment: Concentration of the drug required to achieve 50% cytotoxicity against leukemia HL-60(TB) cell line; type: cell-based; conditions: human
CCRF-CEM [3] = experiment: Concentration required to achieve total growth inhibition against leukemia CCRF-CEM cell line; type: functional; conditions: Homo sapiens
COLO 205 [4] = experiment: inhibition against colon COLO 205 cancer cell line; type: functional; conditions: Homo sapiens
CCRF-CEM [5] = experiment: inhibition against leukemia CCRF-CEM cell line; type: functional; conditions: Homo sapiens
COLO 205 [6] = experiment: Concentration of the drug required to achieve 50% cytotoxicity against colon COLO 205 cancer cell line; type: cell-based; conditions: human
COLO 205 [7] = experiment: Concentration required to achieve total growth inhibition against colon COLO 205 cancer cell line; type: functional; conditions: Homo sapiens
HCT-15 [8] = experiment: Concentration required to achieve total growth inhibition against colon HCT-15 cancer cell line; type: functional; conditions: Homo sapiens
HCT-15 [9] = experiment: Concentration of the drug required to achieve 50% cytotoxicity against colon HCT-15 cancer cell line; type: cell-based; conditions: human
HCT-116 [10] = experiment: Concentration required to achieve total growth inhibition against colon HCT116 cancer cell line; type: functional; conditions: Homo sapiens
HCT-15 [11] = experiment: inhibition against colon HCT-15 cancer cell line; type: functional; conditions: Homo sapiens
HL-60 [12] = experiment: inhibition against leukemia HL-60(TB) cell line; type: functional; conditions: Homo sapiens
HL-60 [13] = experiment: Concentration required to achieve total growth inhibition against leukemia HL-60(TB) cell line; type: functional; conditions: Homo sapiens
HCT-116 [14] = experiment: Concentration of the drug required to achieve 50% cytotoxicity against colon HCT116 cancer cell line; type: cell-based; conditions: human
HCC 2998 [15] = experiment: Concentration required to achieve total growth inhibition against colon HCC2998 cancer cell line; type: functional; conditions: Homo sapiens
HCT-116 [16] = experiment: inhibition against colon HCT116 cancer cell line; type: functional; conditions: Homo sapiens
HCC 2998 [17] = experiment: inhibition against colon HCC2998 cancer cell line; type: functional; conditions: Homo sapiens
HCC 2998 [18] = experiment: Concentration of the drug required to achieve 50% cytotoxicity against colon HCC2998 cancer cell line; type: cell-based; conditions: human
HT-29 [19] = experiment: Concentration of the drug required to achieve 50% cytotoxicity against colon HT-29 cancer cell line; type: cell-based; conditions: human
HT-29 [20] = experiment: inhibition against colon HT-29 cancer cell line; type: functional; conditions: Homo sapiens
HT-29 [21] = experiment: Concentration required to achieve total growth inhibition against colon HT-29 cancer cell line; type: functional; conditions: Homo sapiens
KM12 [22] = experiment: Concentration required to achieve total growth inhibition against colon KM12 cancer cell line; type: functional; conditions: Homo sapiens
K562 [23] = experiment: Concentration required to achieve total growth inhibition against leukemia K-562 cell line; type: functional; conditions: Homo sapiens
KM12 [24] = experiment: inhibition against colon KM12 cancer cell line; type: functional; conditions: Homo sapiens
KM12 [25] = experiment: Concentration of the drug required to achieve 50% cytotoxicity against colon KM12 cancer cell line; type: cell-based; conditions: human
MOLT-4 [26] = experiment: inhibition against leukemia MOLT-4 cell line; type: functional; conditions: Homo sapiens
LOX IMVI [27] = experiment: inhibition against melanoma LOX IMVI cell line; type: functional; conditions: Homo sapiens
LOX IMVI [28] = experiment: Concentration of the drug required to achieve 50% cytotoxicity against melanoma LOX IMVI cell line; type: cell-based; conditions: human
LOX IMVI [29] = experiment: Concentration required to achieve total growth inhibition against melanoma LOX IMVI cell line; type: functional; conditions: Homo sapiens
MCF7 [30] = experiment: Concentration required to achieve total growth inhibition against breast MCF-7 cancer cell line; type: functional; conditions: Homo sapiens
MCF7 [31] = experiment: Concentration of the drug required to achieve 50% cytotoxicity against breast MCF-7 cancer cell line; type: cell-based; conditions: human
Malme-3M [32] = experiment: inhibition against melanoma MALME-3M cell line; type: functional; conditions: Homo sapiens
Malme-3M [33] = experiment: Concentration of the drug required to achieve 50% cytotoxicity against melanoma MALME-3M cell line; type: cell-based; conditions: human
MOLT-4 [34] = experiment: Concentration required to achieve total growth inhibition against leukemia MOLT-4 cell line; type: functional; conditions: Homo sapiens
Malme-3M [35] = experiment: Concentration required to achieve total growth inhibition against melanoma MALME-3M cell line; type: functional; conditions: Homo sapiens
MOLT-4 [36] = experiment: Concentration of the drug required to achieve 50% cytotoxicity against leukemia MOLT-4 cell line; type: cell-based; conditions: human
NCI/ADR-RES [37] = experiment: inhibition against breast NCI/ ADR-RES cancer cell line; type: functional; conditions: Homo sapiens
NCI/ADR-RES [38] = experiment: Concentration of the drug required to achieve 50% cytotoxicity against breast NCI/ ADR-RES cancer cell line; type: cell-based; conditions: human
NCI/ADR-RES [39] = experiment: Concentration required to achieve total growth inhibition against breast NCI/ ADR-RES cancer cell line; type: functional; conditions: Homo sapiens
PC-3 [40] = experiment: Concentration of the drug required to achieve 50% cytotoxicity against prostate PC-3 cell line; type: cell-based; conditions: human
PC-3 [41] = experiment: inhibition against prostate PC-3 cell line; type: functional; conditions: Homo sapiens
Plasmodium falciparum = experiment: In vitro antimalarial activity against Plasmodium falciparum HB3 by [3H]hypoxanthine uptake; type: functional, organism-based
PC-3 [42] = experiment: Concentration required to achieve total growth inhibition against prostate PC-3 cell line; type: functional; conditions: Homo sapiens
RPMI-8226 [43] = experiment: Concentration of the drug required to achieve 50% cytotoxicity against leukemia RPMI-8226 cell line; type: cell-based; conditions: human
RPMI-8226 [44] = experiment: Concentration required to achieve total growth inhibition against leukemia RPMI-8226 cell line; type: functional; conditions: Homo sapiens
SW-620 [45] = experiment: inhibition against colon SW-620 cancer cell line; type: functional; conditions: Homo sapiens
SW-620 [46] = experiment: Concentration of the drug required to achieve 50% cytotoxicity against colon SW-620 cancer cell line; type: cell-based; conditions: human
SR [47] = experiment: inhibition against leukemia SR cell line; type: functional; conditions: Homo sapiens
SR [48] = experiment: Concentration of the drug required to achieve 50% cytotoxicity against leukemia SR cell line; type: cell-based; conditions: human
SR [49] = experiment: Concentration required to achieve total growth inhibition against leukemia SR cell line; type: functional; conditions: Homo sapiens
SW-620 [50] = experiment: Concentration required to achieve total growth inhibition against colon SW-620 cancer cell line; type: functional; conditions: Homo sapiens
SK-MEL-5 [51] = experiment: inhibition against melanoma SK-MEL-5 cell line; type: functional; conditions: Homo sapiens
SK-MEL-5 [52] = experiment: Concentration required to achieve total growth inhibition against melanoma SK-MEL-5 cell line; type: functional; conditions: Homo sapiens
T47D [53] = experiment: inhibition against breast T-47D cancer cell line; type: functional; conditions: Homo sapiens
T47D [54] = experiment: Concentration of the drug required to achieve 50% cytotoxicity against breast T-47D cancer cell line; type: cell-based; conditions: human
T47D [55] = experiment: Concentration required to achieve total growth inhibition against breast T-47D cancer cell line; type: functional; conditions: Homo sapiens
UACC-62 [56] = experiment: inhibition against melanoma UACC-62 cell line; type: functional; conditions: Homo sapiens
UACC-62 [57] = experiment: Concentration of the drug required to achieve 50% cytotoxicity against melanoma UACC-62 cell line; type: cell-based; conditions: human
UACC-62 [58] = experiment: Concentration required to achieve total growth inhibition against melanoma UACC-62 cell line; type: functional; conditions: Homo sapiens
HL-60 [59] = experiment: Inhibitory concentration against HL60 cells; type: functional, cell-based; conditions: Homo sapiens; summary of the method: as §1
SK-MEL-5 [60] = experiment: Concentration of the drug required to achieve 50% cytotoxicity against melanoma SK-MEL-5 cell line; type: cell-based; conditions: human
RPMI-8226 [61] = experiment: inhibition against leukemia RPMI-8226 cell line; type: functional; conditions: Homo sapiens
K562 [62] = experiment: inhibition against leukemia K-562 cell line; type: functional; conditions: Homo sapiens
MCF7 [63] = experiment: inhibition against breast MCF-7 cancer cell line; type: functional; conditions: Homo sapiens

Work on `COP(=O)(OCC[C@H]1O[C@@H]2OC3(C)CC[C@H]4[C@H](C)CC[C@@H]([C@H]1C)[C@@]24OO3)OCC[C@H]1O[C@@H]2OC3(C)CC[C@H]4[C@H](C)CC[C@@H]([C@H]1C)[C@@]24OO3` (single isomer, unassigned) yielded an IC50 (Jurkat) of 7.7 µM, an LC50 (CCRF-CEM [1]) of 100 µM and an LC50 (CCRF-CEM [2]) of 20 µM. It also gave a TGI (CCRF-CEM [3]) of 30 µM, a GI50 (COLO 205 [4]) of less than 0.01 µM and a GI50 (CCRF-CEM [5]) of 0.769 µM. The LC50 (COLO 205 [6]) was 2.59 µM, the TGI (COLO 205 [7]) was 0.21 µM and the TGI (HCT-15 [8]) was 14.4 µM. The LC50 (HCT-15 [9]) was 38.7 µM, the TGI (HCT-116 [10]) was 32.6 µM and the GI50 (HCT-15 [11]) was less than 0.01 µM. It also gave a GI50 (HL-60 [12]) of less than 0.01 µM, a TGI (HL-60 [13]) of 1 µM and an LC50 (HCT-116 [14]) greater than 100 µM. It also gave a TGI (HCC 2998 [15]) of 16.4 µM, a GI50 (HCT-116 [16]) of 1.85 µM and a GI50 (HCC 2998 [17]) of 1.25 µM. For the same compound, the LC50 (HCC 2998 [18]) was 52.9 µM, the LC50 (HT-29 [19]) was 40 µM and the GI50 (HT-29 [20]) was less than 0.01 µM. For the same compound, the TGI (HT-29 [21]) was 12.6 µM, the TGI (KM12 [22]) was 12.6 µM and the TGI (K562 [23]) was 1.17 µM. For the same compound, the GI50 (KM12 [24]) was less than 0.01 µM, the LC50 (KM12 [25]) was 40 µM and the GI50 (MOLT-4 [26]) was less than 0.01 µM. For the same compound, the GI50 (LOX IMVI [27]) was less than 0.01 µM, the LC50 (LOX IMVI [28]) was 52.9 µM and the TGI (LOX IMVI [29]) was 16.4 µM. For the same compound, the TGI (MCF7 [30]) was 18.3 µM, the LC50 (MCF7 [31]) was 72.2 µM and the GI50 (Malme-3M [32]) was 0.0474 µM. For the same compound, the LC50 (Malme-3M [33]) was greater than 100 µM, the TGI (MOLT-4 [34]) was 9.8 µM and the TGI (Malme-3M [35]) was 32.6 µM. The LC50 (MOLT-4 [36]) was 33.5 µM, the GI50 (NCI/ADR-RES [37]) was 0.994 µM and the LC50 (NCI/ADR-RES [38]) was 75.5 µM. The TGI (NCI/ADR-RES [39]) was 22.1 µM, the LC50 (PC-3 [40]) was 70.3 µM and the GI50 (PC-3 [41]) was less than 0.01 µM. For the same compound, the IC50 (Plasmodium falciparum) was 0.09 nM, the TGI (PC-3 [42]) was 18.8 µM and the LC50 (RPMI-8226 [43]) was greater than 100 µM. The TGI (RPMI-8226 [44]) was 13.7 µM, the GI50 (SW-620 [45]) was less than 0.01 µM and the LC50 (SW-620 [46]) was 40 µM. It also gave a GI50 (SR [47]) of less than 0.01 µM, an LC50 (SR [48]) greater than 100 µM and a TGI (SR [49]) of 2.84 µM. It also gave a TGI (SW-620 [50]) of 12.6 µM, a GI50 (SK-MEL-5 [51]) of 0.199 µM and a TGI (SK-MEL-5 [52]) of 15.2 µM. The GI50 (T47D [53]) was less than 0.01 µM, the LC50 (T47D [54]) was 25.6 µM and the TGI (T47D [55]) was less than 10 µM. For the same compound, the GI50 (UACC-62 [56]) was 0.486 µM, the LC50 (UACC-62 [57]) was 42.9 µM and the TGI (UACC-62 [58]) was 18.4 µM. For the same compound, the IC50 (HL-60 [59]) was 0.143 µM, the LC50 (SK-MEL-5 [60]) was 38.9 µM and the GI50 (RPMI-8226 [61]) was less than 0.01 µM. It also gave a GI50 (K562 [62]) of less than 0.01 µM and a GI50 (MCF7 [63]) of 0.0503 µM.
